Source: PMC3357394 (Organic & biomolecular chemistry, 2011)

What was measured:
recombinant CD38 = biological target: T1, recombinant CD38 (Homo sapiens, UniProt P28907); assay: Inhibition of the NADase; type: biochemical; conditions: for inhibitory activity against CD38 NADase (in words): recombinant CD38
T1 sequence (P28907 45-300): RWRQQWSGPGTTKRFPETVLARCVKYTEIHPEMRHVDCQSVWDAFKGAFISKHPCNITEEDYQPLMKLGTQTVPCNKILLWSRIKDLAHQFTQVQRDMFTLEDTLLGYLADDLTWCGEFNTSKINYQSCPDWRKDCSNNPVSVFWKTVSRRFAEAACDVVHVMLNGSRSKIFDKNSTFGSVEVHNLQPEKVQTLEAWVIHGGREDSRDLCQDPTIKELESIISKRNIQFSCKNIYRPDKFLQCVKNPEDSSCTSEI

PC12 cells = conditions: cited from earlier work
[1] = biological target: NAD+ glycohydrolase activity of CD38; conditions: competitive inhibitor of NAD+ glycohydrolase activity of CD38; cited from earlier work
[2] = system: phenylephrine-induced contraction in rat aortic ring preparations with intact endothelium; conditions: Phe (1 μM)-contracted endothelium-intact rat aortic rings, 30-300 μM
Procedure, shortened: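 Endothelium-intact 3 mm thoracic aortic rings from male Sprague-Dawley rats (250–300 g) were held isometrically at 15 mN in Krebs solution (37°, 95% O2-5% CO2, pH≈7.4) and checked with 0.3 μM Phe then 1 μM ACh. After 60 min equilibration, rings were precontracted with 1 μM Phe and given cumulative water-dissolved test compound (30–300 μM). pD2 came from nonlinear fits of individual curves; mean±SEM, 3–5 rats/group.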

CD38 = conditions: inhibitors of CD38; cited from earlier work

Compound	IC50 (recombinant CD38) [mM]	inhibitory activity against CD38 NADase (in words) (recombinant CD38)	further results
NC(=O)c1c[n+](COCCOc2ccc(Oc3ccccc3)cc2)ccc1N.[Cl-] [Compound 14, 1-{[2-(4-phenoxy-phenoxy)ethoxy]methyl}-3-(aminocarbonyl)-4-amino-pyridiniu m chloride]	4.8	weak inhibitory activities	
NC(=O)c1ccc[n+](COCCOc2cccc(C(F)(F)F)c2)c1.[Cl-] [Compound 6, 1-{[2-(3-trifluoromethyl-phenoxy)ethoxy]methyl}-3-(aminocarbonyl)-pyridinium chloride]		no affinity for CD38	
NC(=O)c1ccc[n+](COC/C=C/COc2cccc3cccnc23)c1.[Cl-] [Compound 12, (E)-1-{[4-(8′-quinolyloxy)but-2-enyloxy]methyl}-3-(aminocarbonyl)-pyridinium chloride]		weak inhibitory activities	
NC(=O)c1ccc2c(ccc[n+]2COCCOc2ccc(Oc3ccccc3)cc2)c1.[Cl-] [Compound 13, 1-{[2-(4-phenoxy-phenoxy)ethoxy]methyl}-6-(aminocarbonyl)-quinolinium chloride]	2.12	weak inhibitory activities	
NC(=O)c1ccc[n+](COCCOc2ccc([N+](=O)[O-])cc2)c1.[Cl-] [Compound 5, 1-{[2-(4-nitro-phenoxy)ethoxy]methyl}-3-(aminocarbonyl)-pyridinium chloride]	5.65	weak inhibitory activities	
COc1ccc(OCCOC[n+]2cccc(C(N)=O)c2)cc1.[Cl-] [Compound 3, 1-{[2-(4-methoxy-phenoxy)ethoxy]methyl}-3-(aminocarbonyl)-pyridinium chloride]	11.4	weak inhibitory activities	
NC(=O)c1ccc[n+](COCCOc2cccc3cccnc23)c1.[Cl-] [Compound 7, 1-{[2-(8′-quinolyloxy)ethoxy]methyl}-3-(aminocarbonyl)-pyridinium chloride]		weak inhibitory activities	inhibition of acetylcholine (Ach)-induced Ca2+ increase (in words) (PC12 cells): significantly inhibited
NC(=O)c1ccc[n+]([C@@H]2C[C@H](COP(=O)([O-])OP(=O)(O)OC[C@H]3O[C@@H](n4cnc5c(N)ncnc54)[C@H](O)[C@@H]3O)[C@@H](O)[C@H]2O)c1 [carba-NAD^+, dinucleotide carbanicotinamide adenine dinucleotide]			IC50 [1]: ~100 µM
NC(=O)c1ccc[n+](COCCOc2ccc(Oc3ccccc3)cc2)c1.[Cl-] [Compound 4, 1-{[2-(4-phenoxy-phenoxy)ethoxy]methyl}-3-(aminocarbonyl)-pyridinium chloride]	3.42	weak inhibitory activities	vascular relaxing effect (in words) [2]: concentration-dependent relaxation
NC(=O)c1ccc[n+]([C@@H]2O[C@H](COP(=O)(O)O)C(O)C2F)c1 (stereo partly drawn) [ara-F NMN]			Ki (CD38): nano-molar range
NC(=O)c1ccc[n+](COCCCCOC[n+]2cccc(C(N)=O)c2)c1.[Cl-].[Cl-] [Compound 9, 1,4-dimethoxy-butylene-bis-N,N′-3-(aminocarbonyl)-pyridinium dichloride]			vascular relaxing effect (in words) [2]: no such vascular relaxing effect
